Source: the RNAGym collection of RNA variant scans (doi:10.1002/anie.201605470)

B1: Osa-1-4 twister ribozyme (parent)
chain: CCGCCUAACACUGCCAAUGCCGGUCCCAAGCCCGGAUAAAAGUGGAGGGGGCGG

Variants of: B1
Assay: self-cleavage, relative activity (ratio to wild type); higher = more cleavage; co-transcriptional
How it was run: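 A DNA template encoding a 54-nucleotide twister ribozyme from Oryza sativa was made so that each of the 48 positions downstream of the cleavage site carried 97 % wild-type base and 1 % of each other base. Transcription in vitro ran for 2 h at 37 °C, during which the ribozyme could cleave itself. Reverse transcription used a template-switching oligonucleotide, and the products were PCR-amplified and deep-sequenced. Each read was scored as cleaved or uncleaved by whether upstream sequence was present, and relative activity is the fraction cleaved normalised to wild type.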
With G23U the self-cleavage was 0.18. In the case of G23A, the self-cleavage is reported as 0.8. Variant G23C has a self-cleavage of 0.05. In the case of G23U G49U, the self-cleavage is reported as 0.03. With G23U G49C the self-cleavage was 0.03. In the case of G23U G49A, the self-cleavage is reported as 0.03. With C25A G13U the self-cleavage was 0.02. C25A G13C gave a self-cleavage of 0.02. For C25A G13A, the self-cleavage was 0.03. G23C G54U showed a self-cleavage of 0.06. For G23C G54A, the self-cleavage was 0.06. Work on G23C G54C yielded a self-cleavage of 0.05. For C25A G35A, the self-cleavage was 0.18. Work on C25A G35C yielded a self-cleavage of 0.05. Variant C25A G35U has a self-cleavage of 0.09. Variant G23A G42C has a self-cleavage of 0.07. For G23A G42U, the self-cleavage was 0.05. For G23A G42A, the self-cleavage was 0.08. G22U G48A showed a self-cleavage of 0.04. Variant G22U G48C has a self-cleavage of 0.06. G22U G48U gave a self-cleavage of 0.05. In the case of C25A G22U, the self-cleavage is reported as 0.07. Work on C25A G22A yielded a self-cleavage of 0.15. C25A G22C gave a self-cleavage of 0.03. With G22U U18C the self-cleavage was 0.68. G22U U18A showed a self-cleavage of 0.84. Variant G22U U18G has a self-cleavage of 0.82. With G22U G53A the self-cleavage was 0.1. G22U G53C gave a self-cleavage of 0.05. With G22U G53U the self-cleavage was 0.12. Variant G23C G42C has a self-cleavage of 0.05. Work on G23C G42U yielded a self-cleavage of 0.02. Work on G23C G42A yielded a self-cleavage of 0.05. G23C U24G gave a self-cleavage of 0.01. G23C U24A showed a self-cleavage of 0.03. With G23C U24C the self-cleavage was 0.04. In the case of C25A G42A, the self-cleavage is reported as 0.06. C25A G42U showed a self-cleavage of 0.03. Work on C25A G42C yielded a self-cleavage of 0.04. Work on G22U G30C yielded a self-cleavage of 0.04. G22U G30U gave a self-cleavage of 0.03. Work on U24A U37A yielded a self-cleavage of 0.34. With U24A U37C the self-cleavage was 0.28. U24A U37G gave a self-cleavage of 0.49. For C25A C52A, the self-cleavage was 0.14. Variant C25A C52U has a self-cleavage of 0.17. In the case of C25A C52G, the self-cleavage is reported as 0.17. G23C U18A showed a self-cleavage of 0.06. G23C U18C showed a self-cleavage of 0.14. Work on G23C U18G yielded a self-cleavage of 0.06. U24C U43A gave a self-cleavage of 0.08. Work on U24C U43G yielded a self-cleavage of 0.05. For U24C U43C, the self-cleavage was 0.06. With G22U U37C the self-cleavage was 0.55. G22U U37G gave a self-cleavage of 0.92. G22U U37A showed a self-cleavage of 0.93. With G23U U18C the self-cleavage was 0.1. With G23U U18A the self-cleavage was 0.1. For G23U U18G, the self-cleavage was 0.14. Variant C25A G54U has a self-cleavage of 0.28. Work on C25A G54A yielded a self-cleavage of 0.12. With C25A G54C the self-cleavage was 0.08. G23U G48C gave a self-cleavage of 0.03. In the case of G23U G48A, the self-cleavage is reported as 0.02. Variant G23U G48U has a self-cleavage of 0.03. With C25A G50C the self-cleavage was 0.27. In the case of C25A G50A, the self-cleavage is reported as 0.59. In the case of C25A G50U, the self-cleavage is reported as 0.42. Work on G23C G53C yielded a self-cleavage of 0.02. G23C G53A gave a self-cleavage of 0.04. Work on G23C G53U yielded a self-cleavage of 0.04. Variant C25A has a self-cleavage of 0.2. Work on C25G yielded a self-cleavage of 0.12. G23C G49C showed a self-cleavage of 0.02. In the case of G23C G49U, the self-cleavage is reported as 0.03. Work on G23C G49A yielded a self-cleavage of 0.03. With C25A C31U the self-cleavage was 0.03. With C25A C31A the self-cleavage was 0.04. Variant C25A C31G has a self-cleavage of 0.03. Work on G23U G54U yielded a self-cleavage of 0.2. G23U G54A showed a self-cleavage of 0.09. In the case of G23U G54C, the self-cleavage is reported as 0.08. Variant C25A G44U has a self-cleavage of 0.06. For C25A G44A, the self-cleavage was 0.05. C25A G44C gave a self-cleavage of 0.1. With G23A G54C the self-cleavage was 0.21. For G23A G54U, the self-cleavage was 0.41. Variant G23A G54A has a self-cleavage of 0.2. With C25A U37A the self-cleavage was 0.11. With C25A U37G the self-cleavage was 0.25. Work on C25A U37C yielded a self-cleavage of 0.14. With G23U G30U the self-cleavage was 0.02. With G23U G30A the self-cleavage was 0.02. Variant G23U G30C has a self-cleavage of 0.03. Work on C25A C9A yielded a self-cleavage of 0.05. With C25A C9G the self-cleavage was 0.08. For C25A C9U, the self-cleavage was 0.06. Work on G23U G45C yielded a self-cleavage of 0.03. In the case of G23U G45A, the self-cleavage is reported as 0.04. With G23U G45U the self-cleavage was 0.03. G23C G50A showed a self-cleavage of 0.04. G23C G50U gave a self-cleavage of 0.05. In the case of G23C G50C, the self-cleavage is reported as 0.04. In the case of G23A U43C, the self-cleavage is reported as 0.09. G23A U43A gave a self-cleavage of 0.1. G23A U43G gave a self-cleavage of 0.09. With G23A U18G the self-cleavage was 0.38. Variant G23A U18C has a self-cleavage of 0.49. G23A U18A showed a self-cleavage of 0.59. G22U U12C showed a self-cleavage of 0.1. Work on G22U U12A yielded a self-cleavage of 0.13. In the case of G22U U12G, the self-cleavage is reported as 0.05. In the case of G23A G49A, the self-cleavage is reported as 0.06. Variant G23A G49C has a self-cleavage of 0.05. In the case of G23A G49U, the self-cleavage is reported as 0.06. U24C U37A showed a self-cleavage of 0.45. U24C U37C gave a self-cleavage of 0.51. U24C U37G gave a self-cleavage of 0.55. In the case of C25A U24A, the self-cleavage is reported as 0.04. For C25A U24C, the self-cleavage was 0.04. Work on C25A U24G yielded a self-cleavage of 0.04. For G23C G44C, the self-cleavage was 0.04. In the case of G23C G44U, the self-cleavage is reported as 0.04. Work on G23C G44A yielded a self-cleavage of 0.04. G23A G48U showed a self-cleavage of 0.05. Variant G23A G48C has a self-cleavage of 0.06. Variant G23A G48A has a self-cleavage of 0.05. In the case of G22U G44A, the self-cleavage is reported as 0.72. Variant G22U G44U has a self-cleavage of 0.47. With G22U G44C the self-cleavage was 0.81. Variant G23A U37A has a self-cleavage of 0.77. For G23A U37G, the self-cleavage was 0.78. In the case of G23A U37C, the self-cleavage is reported as 0.72. In the case of G23C G30A, the self-cleavage is reported as 0.02. G23C G30C gave a self-cleavage of 0.02. In the case of G23C G30U, the self-cleavage is reported as 0.02. G23U U12A gave a self-cleavage of 0.05. G23U U12G showed a self-cleavage of 0.05. In the case of G23U U12C, the self-cleavage is reported as 0.04. In the case of G23U U37A, the self-cleavage is reported as 0.14. Work on G23U U37C yielded a self-cleavage of 0.16. Variant G23U U37G has a self-cleavage of 0.19. Variant G23A G53C has a self-cleavage of 0.06. Variant G23A G53A has a self-cleavage of 0.15. In the case of G23A G53U, the self-cleavage is reported as 0.11. Variant C25A G51U has a self-cleavage of 0.06. C25A G51A gave a self-cleavage of 0.1. C25A G51C showed a self-cleavage of 0.05. For G23A G45U, the self-cleavage was 0.06. G23A G45A gave a self-cleavage of 0.05. G23A G45C gave a self-cleavage of 0.05. In the case of C25A G47U, the self-cleavage is reported as 0.04. C25A G47A gave a self-cleavage of 0.04. C25A G47C showed a self-cleavage of 0.03. In the case of C25A U18G, the self-cleavage is reported as 0.35. C25A U18A showed a self-cleavage of 0.1. In the case of C25A U18C, the self-cleavage is reported as 0.15. Variant G22U U43A has a self-cleavage of 0.12. With G22U U43C the self-cleavage was 0.1. G22U U43G showed a self-cleavage of 0.08. With U24A U43G the self-cleavage was 0.05. U24A U43A gave a self-cleavage of 0.07. For U24A U43C, the self-cleavage was 0.07. G23C U37C showed a self-cleavage of 0.07. Work on G23C U37A yielded a self-cleavage of 0.04. For G23C U37G, the self-cleavage was 0.05. G22U G47A gave a self-cleavage of 0.07.
